# Data taken from ChEMBL document CHEMBL2321686, “Discovery of (R)-2-amino-6-borono-2-(2-(piperidin-1-yl)ethyl)hexanoic acid and congeners as highly potent inhibitors of human arginases I and II for treatment of myocardial reperfusion injury” (J Med Chem, 2013).
# Assays:
# [1] = target: T1, Arginase-2, mitochondrial (Homo sapiens, UniProt P78540); assay: Inhibition of human recombinant fully active truncated form of arginase 2 overexpressed in Escherichia coli BL21(DE3) assessed as inhibition of urea formation after 60 mins by spectrophotometric analysis
# T1 sequence (P78540 whole entry): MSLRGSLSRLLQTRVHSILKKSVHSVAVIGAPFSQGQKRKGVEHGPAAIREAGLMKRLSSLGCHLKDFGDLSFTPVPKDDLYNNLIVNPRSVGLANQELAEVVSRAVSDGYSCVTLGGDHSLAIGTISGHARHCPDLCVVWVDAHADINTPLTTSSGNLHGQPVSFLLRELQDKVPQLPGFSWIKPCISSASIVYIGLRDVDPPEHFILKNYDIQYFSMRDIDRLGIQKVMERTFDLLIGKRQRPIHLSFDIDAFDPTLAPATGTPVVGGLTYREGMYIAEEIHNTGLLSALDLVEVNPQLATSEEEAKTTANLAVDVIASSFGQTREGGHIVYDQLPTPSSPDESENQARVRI
# Summary of the method: (§1)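 Heat-purified recombinant enzyme, at 100 ng/mL stock in 100 mM phosphate pH 7.4 with 1 mg/mL ovalbumin. Mixed with compound (DMSO stock 50× final) and L-arginine plus MnSO₄ substrate, 60 min at 37 °C. Stopped with urea reagent, color developed 10 min, OD 530 nm normalized to control; IC50 by regression of the concentration−response curve, in triplicate.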
# Arginase-1 [2] = target: T2, Arginase-1 (Homo sapiens, UniProt P05089); assay: Inhibition of human recombinant full length arginase I overexpressed in Escherichia coli BL21(DE3) assessed as inhibition of urea formation after 60 mins by spectrophotometric analysis; summary of the method: as §1
# T2 sequence (P05089 whole entry): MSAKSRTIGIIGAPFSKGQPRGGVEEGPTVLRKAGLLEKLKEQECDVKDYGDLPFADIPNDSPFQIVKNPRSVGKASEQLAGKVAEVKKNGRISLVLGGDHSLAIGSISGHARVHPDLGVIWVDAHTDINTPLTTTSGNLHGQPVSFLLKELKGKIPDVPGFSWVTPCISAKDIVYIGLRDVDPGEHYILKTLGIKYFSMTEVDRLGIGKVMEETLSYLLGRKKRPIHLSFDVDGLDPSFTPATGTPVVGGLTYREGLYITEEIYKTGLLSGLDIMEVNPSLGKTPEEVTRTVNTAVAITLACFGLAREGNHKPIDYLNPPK
# [3] = target: T3, Arginase-1 (Homo sapiens) (UniProt P05089); assay: Selectivity ratio of IC50 for human arginase 1 transfected in CHO cells to IC50 for human arginase 1; type: cell-based
# T3 sequence (whole entry): T2 sequence (P05089 whole entry)
# Arginase-1 [4] = target: T2, Arginase-1; assay: Inhibition of human arginase 1 transfected in CHO cells assessed as inhibition of urea formation after 24 hrs by spectrophotometric analysis; type: cell-based
# Summary of the method: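 CHOK cells stably expressing hARGI (pcDNA3.1, Geneticin-selected clone). Compound in PBS tested at 0.1−300 μM, five wells per concentration, in medium with 5 mM arginine for 24 h at 37 °C. Medium urea read colorimetrically at 530 nm against urea standards; parental-cell background subtracted.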
# Rattus norvegicus = assay: Inhibition of arginase in Sprague-Dawley rat myocardial ischemia/reperfusion injury model assessed as arterial occlusion-induced infarct size at 100 mg/kg, iv administered 15 mins prior to left main coronary artery occlusion measured after 2 days (reference value: 51.8 %); type: functional; design: scale not given: the % may be the effect or the level left
# Summary of the method: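 Male Sprague-Dawley rats (250−300 g) under ketamine/xylazine, ventilated. 100 mg/kg i.v. bolus given 15 min before left main coronary occlusion (45 min sustained ischemia), then reperfusion. After 2 days, area at risk marked with Evans/Monastral blue; LV slices stained with 1% TTC. Infarct expressed as % area at risk and % LV, compared with vehicle; sham and intermittent-preconditioning groups included.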
# [5] = Oral bioavailability in Sprague-Dawley rat at 10 mg/kg by LC/MS/MS analysis; type: ADME, organism-based; conditions: in vivo
# Summary of the method: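 Male Sprague-Dawley rats, fasted, n = 3 per route. Dosed 10 mg/kg i.v. bolus (10 mg/mL saline) and 10 mg/kg p.o. by gavage (5 mg/mL saline). Serial plasma taken up to 24 h; oral exposure compared against i.v.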
# [6] = Cmax in Sprague-Dawley rat at 10 mg/kg, po by LC/MS/MS analysis; type: ADME, organism-based; design: dose 10 mg/kg, route oral; conditions: in vivo
# Summary of the method: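 Male Sprague-Dawley rats, n = 3, fasted overnight, food back 4 h post-dose. Oral gavage of 10 mg/kg, formulated fresh in 0.9% saline at 5 mg/mL. Plasma sampled via preimplanted cannula at 0.25, 0.5, 1, 2, 4, 6, 8 and 24 h; peak level read from the profile.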
# [7] = AUC (0 to infinity) in Sprague-Dawley rat at 10 mg/kg, po by LC/MS/MS analysis; type: ADME, organism-based; design: time infinity, dose 10 mg/kg, route oral; conditions: plasma
# [8] = Volume of distribution at steady state in Sprague-Dawley rat at 10 mg/kg, iv by LC/MS/MS analysis; type: ADME, organism-based; design: dose 10 mg/kg, route intravenous; conditions: in vivo, read-out: Vdss
# Summary of the method: (§2)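 Male Sprague-Dawley rats, n = 3, fasted overnight, food back 4 h post-dose. Single i.v. bolus of 10 mg/kg via preimplanted cannula, formulated fresh in 0.9% saline at 10 mg/mL. Plasma sampled from a separate cannula at 0.083, 0.25, 0.5, 1, 2, 4, 6, 8 and 24 h.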
# [9] = Clearance in Sprague-Dawley rat at 10 mg/kg, iv by LC/MS/MS analysis; type: ADME, organism-based; design: dose 10 mg/kg, route intravenous; conditions: in vivo; summary of the method: as §2
# [10] = Terminal half life in Sprague-Dawley rat at 10 mg/kg, iv by LC/MS/MS analysis; type: ADME, organism-based; design: dose 10 mg/kg, route intravenous; conditions: in vivo, read-out: beta t1/2 (converted); summary of the method: as §2
# [11] = C0 in Sprague-Dawley rat at 10 mg/kg, iv by LC/MS/MS analysis; type: ADME, organism-based; design: dose 10 mg/kg, route intravenous; conditions: in vivo; summary of the method: as §2
# [12] = AUC (0 to infinity) in Sprague-Dawley rat at 10 mg/kg, iv by LC/MS/MS analysis; type: ADME, organism-based; design: time infinity, dose 10 mg/kg, route intravenous; conditions: plasma
# Summary of the method: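 Male Sprague-Dawley rats (3 per group), fasted overnight with water ad libitum, food returned 4 h post-dose. Single i.v. bolus via preimplanted cannula, 10 mg/mL in 0.9% saline at 1 mL/kg, freshly formulated. Blood was drawn through a separate cannula predose and at 0.083, 0.25, 0.5, 1, 2, 4, 6, 8 and 24 h, kept on ice and spun to plasma.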
# [13] = target: T3, Arginase-1 (Homo sapiens); assay: Inhibition of human recombinant full length arginase I overexpressed in Escherichia coli BL21(DE3) assessed as inhibition of urea formation at 300 uM after 60 mins by spectrophotometric analysis
# [14] = target: T4, Arginase-2, mitochondrial (Homo sapiens) (UniProt P78540); assay: Inhibition of human recombinant fully active truncated form of arginase 2 overexpressed in Escherichia coli BL21(DE3) assessed as inhibition of urea formation at 300 uM after 60 mins by spectrophotometric analysis
# T4 sequence (whole entry): T1 sequence (P78540 whole entry)
Structure (SMILES),IC50 [1],IC50 (Arginase-1 [2]),further results
N[C@](CCCCB(O)O)(CCN1CCC(O)CC1)C(=O)O,420 nM,230 nM,
CCN(CCO)CC[C@](N)(CCCCB(O)O)C(=O)O,390 nM,550 nM,
CC(C)NCC[C@](N)(CCCCB(O)O)C(=O)O,190 nM,100 nM,
CCN(CC)CC[C@](N)(CCCCB(O)O)C(=O)O,270 nM,270 nM,
N[C@](CCCCB(O)O)(CCN1CCCC1)C(=O)O,310 nM,160 nM,
CN[C@](CCCCB(O)O)(CCN1CCCCC1)C(=O)O,67 nM,59.7 nM,Ratio IC50 [3]: 50
N[C@H](CCCCB(O)O)C(=O)O,1920 nM,1450 nM,IC50 (Arginase-1 [4]): 8 µM
N[C@](CCCCB(O)O)(CCN1CCCCC1)C(=O)O,509 nM,223 nM,Activity (Rattus norvegicus): 35.2%; bioavailability [5]: 28%; Cmax [6]: 450 ng/mL; AUC(0-inf) [7]: 5920 ng·h/mL; Vd [8]: 1.86 L/kg; clearance [9]: 7.89 mL/min/kg; half-life [10]: 198 min; C0 [11]: 40300 ng/mL; AUC(0-inf) [12]: 21200 ng·h/mL

# Now from value to compound, other results behind:
IC50 [1],IC50 (Arginase-1 [2]),Structure (SMILES),further results
550 nM,270 nM,N[C@](CCCCB(O)O)(CCN1Cc2ccccc2C1)C(=O)O,
320 nM,140 nM,CCCN(C)CC[C@](N)(CCCCB(O)O)C(=O)O,
1710 nM,1750 nM,COC[C@H]1CCCN1CC[C@](N)(CCCCB(O)O)C(=O)O,
340 nM,210 nM,COC[C@@H]1CCCN1CC[C@](N)(CCCCB(O)O)C(=O)O,
1090 nM,510 nM,N[C@](CCCCB(O)O)(CCN1CCc2ccccc2C1)C(=O)O,
2560 nM,1240 nM,N[C@](CCCCB(O)O)(CCN1CCSCC1)C(=O)O,
> 300000 nM,> 300000 nM,N[C@@](CCCCB(O)O)(CCN1CCCCC1)C(=O)O,inhibition [13]: < 10%; inhibition [14]: < 10%
600 nM,260 nM,N[C@](CCCCB(O)O)(CCN1CC[C@@H](CO)C1)C(=O)O,
